Reference: article PMC10432884 (Clinical and Translational Science, 2023)
Where two headings read alike, the source gives them in different places.

Experiments:
[1] = FI phase pharmacokinetics; assay type: in vivo, human
Outline: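 Open-label, randomized two-period crossover in 14 healthy subjects. Each received a single 10 mg oral tablet fasted, or ~30 min after a high-fat meal (800–1000 kcal). Washout was 21 days. Plasma (K-EDTA) was sampled predose and 15 min–48 h postdose, plus days 7 and 14 (period 1) and days 5 and 9 (period 2), and assayed by validated LC-MS/MS (LLOQ 1.00 ng/mL). Cmax, AUCτ and AUCinf were compared by ANOVA (food, sequence, period fixed; subject-within-sequence random).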

healthy subjects [2] = test: MAD phase blood pressure; assay type: in vivo, human
Outline: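 Double-blind MAD phase: four cohorts of 10 healthy subjects, randomized 4:1 to oral tablet (2, 5, 10, 15 mg) or placebo q.d. for 14 days after ≥10 h fast. BP and pulse were recorded predose daily and at 1, 2, 4, 6, 12 h on days 1, 2 and 14. Orthostatic BP was taken 24 and 48 h after the last dose. ANCOVA (treatment, time, treatment×time; random subject; predose covariate) gave LSM differences versus placebo with 95% CI.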

healthy subjects [3] = test: SAD phase CNS test battery; assay type: in vivo, human
healthy subjects [4] = test: MAD phase CNS test battery; assay type: in vivo, human
[5] = Plasma protein binding, equilibrium dialysis; assay type: in vitro ADME, human; conditions: assumed from protein binding
Outline: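 In vitro equilibrium dialysis of test compound at 1 and 10 μM in human plasma (also mouse, rat, dog and monkey). Mean percentage bound was determined. The free fraction was used to correct CSF/plasma concentration ratios.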

[6] = First-in-human trial, all phases: overall pharmacokinetics; assay type: in vivo
healthy subjects [7] = test system: healthy subjects
healthy subjects [8] = test system: healthy subjects; remark: listed apart in the source
rodents = conditions: treated rodents; cited from earlier work
[9] = SAD pooled zagociguat group (n = 42)
[10] = MAD pooled zagociguat group (n = 32)
[11] = same subject, 2 mg q.d., day 30

## Fc1ccccc1Cc1nc(-c2nc(C(F)(F)F)n[nH]2)cn2ccnc12 [zagociguat, 8‐(2‐fluorobenzyl)‐6‐(3‐(trifluoromethyl)‐1H‐1,2,4‐triazol‐5‐yl)imidazo[1,2‐a]pyrazine]
[1]; FI 10 mg, high-fat meal vs fasted
  Food effect: no food effects were observed
[1]; FI 10 mg, 95% CI: 0.94, 1.03
  C max LSM ratio fed vs. fasted: 0.99
[1]; FI, 21-day washout, limit of quantification 1.00 ng/mL
  Plasma concentration in predose samples of second treatment period: below the limit of quantification
Healthy subjects [2]; MAD 2 mg q.d., over 14 days, 95% CI: −10.9, −1.3, p = 0.015
  Mean DBP, LSMs difference from placebo: −6.1 mmHg
Healthy subjects [2]; MAD 2 mg q.d., over 14 days, 95% CI: −11.6, −0.6, p = 0.032
  Mean SBP, LSMs difference from placebo: −6.1 mmHg
Healthy subjects [2]; MAD 5 mg q.d., day 14, 95% CI: −13.0, −2.0, p = 0.009
  DBP, maximum difference from placebo: −7.5 mmHg
Healthy subjects [2]; MAD 5 mg q.d., over 14 days, 95% CI: −11.0, −1.4, p = 0.014
  Mean DBP, LSMs difference from placebo: −6.2 mmHg
Healthy subjects [2]; MAD 10 and 15 mg groups
  SBP or DBP change: No decreases
Healthy subjects [2]; maximum over dose groups
  Reduction in mean diastolic blood pressure: up to 7.5 mmHg
  Reduction in mean systolic blood pressure: up to 6.1 mmHg
Healthy subjects [3]
  pEEG and CNS tests, differences between placebo and zagociguat groups: No dose‐dependent or consistent statistically significant differences
Healthy subjects [4]
  pEEG and CNS tests, differences between placebo and zagociguat groups: No dose‐dependent or consistent statistically significant differences
[5]
  Free zagociguat concentration in human plasma, of total concentration: 1.11%
[6]; human, plasma, oral
  half-life: 52.8 to 67.1 h
[6]; single and multiple escalating doses
  Exposure vs dose: increased in a dose‐proportional manner
Healthy subjects [7]; SAD 0.3 mg (n = 6)
  Subjects discontinued from study drug due to ≥1 TEAE: 0 n
  Subjects with ≥1 SAE: 0 n
  Subjects with ≥1 TEAE: 2 (33.3%) n (%)
  Subjects with ≥1 study drug related TEAE: 2 n
  TEAEs: 5 n
Healthy subjects [7]; SAD 1 mg (n = 6)
  Subjects discontinued from study drug due to ≥1 TEAE: 0 n
  Subjects with ≥1 SAE: 0 n
  Subjects with ≥1 TEAE: 2 (33.3%) n (%)
  Subjects with ≥1 study drug related TEAE: 1 n
  TEAEs: 5 n
Healthy subjects [7]; SAD 3 mg
  Orthostatic hypotension TEAE: One
Healthy subjects [7]; SAD 3 mg (n = 6)
  Subjects discontinued from study drug due to ≥1 TEAE: 0 n
  Subjects with ≥1 SAE: 0 n
  Subjects with ≥1 TEAE: 3 (50.0%) n (%)
  Subjects with ≥1 study drug related TEAE: 2 n
  TEAEs: 7 n
Healthy subjects [7]; SAD 10 mg (n = 6)
  Subjects discontinued from study drug due to ≥1 TEAE: 0 n
  Subjects with ≥1 SAE: 0 n
  Subjects with ≥1 TEAE: 2 (33.3%) n (%)
  Subjects with ≥1 study drug related TEAE: 2 n
  TEAEs: 7 n
Healthy subjects [7]; SAD 20 mg (n = 6)
  Subjects discontinued from study drug due to ≥1 TEAE: 0 n
  Subjects with ≥1 SAE: 0 n
  Subjects with ≥1 TEAE: 3 (50.0%) n (%)
  Subjects with ≥1 study drug related TEAE: 2 n
  TEAEs: 5 n
Healthy subjects [7]; SAD 30 mg (n = 6)
  Subjects discontinued from study drug due to ≥1 TEAE: 0 n
  Subjects with ≥1 SAE: 0 n
  Subjects with ≥1 TEAE: 5 (83.3%) n (%)
  Subjects with ≥1 study drug related TEAE: 5 n
  TEAEs: 13 n
Healthy subjects [7]; SAD 50 mg (4/6 subjects)
  Subjects with gastrointestinal (GI)-related TEAEs: 66.7%
Healthy subjects [7]; SAD 50 mg (n = 6)
  Subjects discontinued from study drug due to ≥1 TEAE: 0 n
  Subjects with ≥1 SAE: 0 n
  Subjects with ≥1 TEAE: 5 (83.3%) n (%)
  Subjects with ≥1 study drug related TEAE: 3 n
  TEAEs: 15 n
Healthy subjects [7]; SAD all cohorts except 50 mg (1/6 subjects each)
  Subjects with gastrointestinal (GI)-related TEAEs: 16.7%
Healthy subjects [7]; SAD all zagociguat-treated subjects (8 of 42), none on placebo
  Subjects with at least one dizziness TEAE: 19.0%
Healthy subjects [7]; [9]
  Subjects discontinued from study drug due to ≥1 TEAE: 0 n
  Subjects with ≥1 SAE: 0 n
  Subjects with ≥1 TEAE: 22 (52.4%) n (%)
  Subjects with ≥1 study drug related TEAE: 17 n
  TEAEs: 57 n
Healthy subjects [7]; single doses up to 50 mg
  Tolerability: well‐tolerated with no safety signals
Healthy subjects [8]; MAD 2 mg (n = 8)
  Subjects discontinued from study drug due to ≥1 TEAE: 0 n
  Subjects with ≥1 SAE: 0 n
  Subjects with ≥1 TEAE: 6 (75%) n (%)
  Subjects with ≥1 study drug related TEAE: 6 n
  TEAEs: 17 n
Healthy subjects [8]; MAD 5 mg (n = 8)
  Subjects discontinued from study drug due to ≥1 TEAE: 0 n
  Subjects with ≥1 SAE: 0 n
  Subjects with ≥1 TEAE: 8 (100%) n (%)
  Subjects with ≥1 study drug related TEAE: 7 n
  TEAEs: 27 n
Healthy subjects [8]; MAD 10 mg (n = 8)
  Subjects discontinued from study drug due to ≥1 TEAE: 0 n
  Subjects with ≥1 SAE: 0 n
  Subjects with ≥1 TEAE: 8 (100%) n (%)
  Subjects with ≥1 study drug related TEAE: 5 n
  TEAEs: 19 n
Healthy subjects [8]; MAD 10 mg group
  Subjects with GI TEAEs: five
Healthy subjects [8]; MAD 15 mg (n = 8)
  Subjects discontinued from study drug due to ≥1 TEAE: 0 n
  Subjects with ≥1 SAE: 0 n
  Subjects with ≥1 study drug related TEAE: 5 n
  TEAEs: 18 n
Healthy subjects [8]; MAD phase
  Orthostatic hypotension events: No orthostatic hypotension events
Healthy subjects [8]; [10]
  Subjects discontinued from study drug due to ≥1 TEAE: 0 n
  Subjects with ≥1 SAE: 0 n
  Subjects with ≥1 study drug related TEAE: 23 n
  TEAEs: 81 n
Healthy subjects [8]; multiple doses up to 15 mg q.d. for 14 days
  Tolerability: well‐tolerated with no safety signals
Healthy subjects [8]; one subject, 2 mg q.d., day 16 (after last dose), normal range < 35 U/L
  AST, peak: 49 U/L
Healthy subjects [8]; one subject, 2 mg q.d., day 16 (after last dose), normal range < 45 U/L
  ALT, peak: 92 U/L
Healthy subjects [8]; one subject, 2 mg q.d., day 16 (after last dose), normal range < 55 U/L
  GGT, peak: 22 U/L
Healthy subjects [8]; [11]
  ALT at follow-up: 49 U/L
  AST at follow-up: 43 U/L
  GGT at follow-up: 23 U/L
rodents
  cGMP concentrations in CSF: increases in cGMP concentrations
